Fewer inactive variants are shown than the library holds.
B1: tRNA (parent)
chain: GUUCCGUUGGCGUAAUGGUAACGCGUCUCCCUCCUAAGGAGAAGACUGCGGGUUCGAGUCCCGUACGGAACG

Variants of: B1
Assay: yeast fitness relative to wild type (ratio to wild type); higher = fitter; tRNA-Arg(CCU), competitive growth, 37 C, YPD
In short: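 A pool of Saccharomyces cerevisiae strains, each with a tRNA-Arg(CCU) gene variant at the native genomic locus, was competed in YPD at 37°C for 24 hours across six parallel replicates. The variants had been chemically synthesised at a 3% per-site mutation rate over 69 sites, and gene amplicons before and after competition were read by 100-nucleotide paired-end sequencing. Darwinian fitness relative to wild type rested on changes in genotype frequencies. Genotypes required ≥ 100 starting reads, and estimates < 0.5 were set to 0.5.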

Variant	yeast fitness
GUUCCGUUGGCGUAAUGGUAAGGCGUCUCCCUCCAAAGGAGAAGACUGCGGGUUCGGGUCCAGUACGGAACG [C22G U35A A57G C62A]	0.567
GUUCCGUUGGCGUAAUGGUAAGGCGUCCCCGUCCUAAGGAGAAGACUGCGGGUUCGAGUCCCGUACGGAACG [C22G U28C C31G]	0.6
GUUCCGUUGGCGUAAUGGUAAUGCGUCUCCCUCCUAAGGUGAAGACUGCGGGUUCGAGUCCCGUUCGGAACG [C22U A40U A65U]	≤ 0.5
GUUCCGUUGGCGUAAUGGUAAUGCGUCUCCCUCCUAAGGCGAAGACUGCGGGUUCGAGUCCUGUACGGAACG [C22U A40C C62U]	0.648
GUUCCGUUGGCGUAAUGGUAAUGCGUCUCCCUCCUAAGGUGAGGACUGCGGGUUCGAGUCCCGUUCGGAACG [C22U A40U A43G A65U]	0.536
GUUCCGUUGGCGUAAUGGUAAUGCGUCUCCCUCCUAAGGGGAUGAGUGGGGGUUCGAGUCCUGCACGGAACG [C22U A40G A43U C46G C49G C62U U64C]	≤ 0.5
GUUCCGUUGGCGUAAUGGUAAUGCGUCUCCCUCCUAAGGUGAAGACUGCGGGUUCGUGUCCCGUACGGUACG [C22U A40U A57U A69U]	≤ 0.5
GUUCCGUUGGCGUAAUGGUAAGGCGGGUCCCUCCUAAGGAGAAGACUGCGGGAUCGAGUCCCGUACGGAACG [C22G U26G C27G U53A]	≤ 0.5
GUUCCGUUGGCGUAAUGGUAAGGCGUCUCCCUCCCAAGGAGAAGACUGCCGGUUCGAGUCCCGUACGGAACG [C22G U35C G50C]	≤ 0.5
GUUCCGUUGGCGUAAUGGUAAUGCGUCUCCCUCCUACGGAGAAAACUGCGGGUUCGAGUCCCCUACGGAACG [C22U A37C G44A G63C]	≤ 0.5
GUUCCGUUGGCGUAAUGGUAAGGCGUCACCCUCCUAAGGAGAAAACUGCGGGUUCGAGUCCCGUACGGAACG [C22G U28A G44A]	≤ 0.5
GUUCCGUUGGCGUAAUGGUAAUGCGUCUCCCUCCUGAGGAGAAGACUGCGGGUUAGAGUCCCGUACGGAACG [C22U A36G C55A]	≤ 0.5
GUUCCGUUGGCGUAAUGGUAAGGCGUCUCCCUCCAAAGGAGAAGACCGCGGGUUUGAGUCCCGUACGGCACG [C22G U35A U47C C55U A69C]	0.542
GUUCCGUUGGCGUAAUGGUAAUGCGUCUCCCUCCUAAGGAGCAGACUGCGGGUUCGAGUCCCGUACGGAACG [C22U A42C]	0.808
GUUCCGUUGGCGUAAUGGUAAUGCGUCUCCCUCCUAAGGAGGAGACUGCGGGUUCGAGUCCCGUACGGAACG [C22U A42G]	0.794
GUUCCGUUGGCGUAAUGGUAAGGCGUCUCCCUCCUAAGGAGAAGACGGCGGGUUCGAGUCCCGUACGGAACG [C22G U47G]	0.597
GUUCCGUUGGCGUAAUGGUAAGGCGUCUCCCUCCUAAGGAGAAGACAGCGGGUUCGAGUCCCGUACGGAACG [C22G U47A]	0.754
GUUCCGUUGGCGUAAUGGUAAGGCGUCUCCCUCCUAAGGAGAAGACCGCGGGUUCGAGUCCCGUACGGAACG [C22G U47C]	0.89
GUUCCGUUGGCGUAAUGGUAAGGCGUCUCCCUCCUAAGGAGAAGACUGCGGGUUCGAGCCCCGUACGGAACG [C22G U59C]	0.864

Variant	yeast fitness
GUUCCGUUGGCGUAAUGGUAAGGCGUCUCCCUCCUAAGGAGAAGACUGCGGGUUCGAGUCCCGAACGGAACG [C22G U64A]	0.696
GUUCCGUUGGCGUAAUGGUAAGGCGUCUCCCUCCUAAGGAGAAGACUGCGGGUUCGAGUCCCGUACCGAACG [C22G G67C]	0.97
GUUCCGUUGGCGUAAUGGUAAUGCGUCUCCCUCCUAGGGAGAAGACUCCGGGUUCGAGUCCCGUACGGAACG [C22U A37G G48C]	0.54
GUUCCGUUGGCGUAAUGGUAAUGCGUCUCCCUCCUCAGGAGAAGACUGCGGGUUCGAGUCCCGUAAGGAACG [C22U A36C C66A]	≤ 0.5
GUUCCGUUGGCGUAAUGGUAAUGCGUCUCCCUCCUAAGGUGAAGACUGCGGGUUCGAGUCCCGUACGGAACG [C22U A40U]	0.642
GUUCCGUUGGCGUAAUGGUAAUGCGUCUCCCUCCUAAGGCGAAGACUGCGGGUUCGAGUCCCGUACGGAACG [C22U A40C]	0.7
GUUCCGUUGGCGUAAUGGUAAGGCGUCUCCCUCCUAAGGAGAAGACUGCGGGUAUGAGUCCCGUAAGGAACG [C22G U54A C55U C66A]	≤ 0.5
GUUCCGUUGGCGUAAUGGUAAUGCGUCUCCCUCCUCAGGAGAAGACUGUGGGUUCGAGUCCCGUGCGGAACG [C22U A36C C49U A65G]	0.528
GUUCCGUUGGCGUAAUGGUAAUGCGUCUCCCUCCUUAGGAGAAGACUGUGGGUUCGACUCCCGUACGGAACG [C22U A36U C49U G58C]	0.575
GUUCCGUUGGCGUAAUGGUAAGGCGUCUCCCUCCUAAGGAGAAGACUGCGGGUAUGAGUCCCGUACGGAACG [C22G U54A C55U]	≤ 0.5
GUUCCGUUGGCGUAAUGGUAAUGCGUCUCCCUCCUCAGGAGAAGCCUGCGGGUUCGAGUCCCGUACGGAACG [C22U A36C A45C]	≤ 0.5
GUUCCGUUGGCGUAAUGGUAAUGCGUCUCCCUCCUAAGGAGGAGCCUGCGGGUUCGAGUCCCGUACGGAACG [C22U A42G A45C]	≤ 0.5
GUUCCGUUGGCGUAAUGGUAAUGCGUCUCCCUCCUAAGGAGGAGACUGCGGGUUGGAGUCCCGUACGGAACG [C22U A42G C55G]	0.567
GUUCCGUUGGCGUAAUGGUAAGGCGUCUCCCUCCUAAGGAGAAGACUGCGGGUUCGAGUCCCCUACGUAACG [C22G G63C G68U]	0.52
GUUCCGUUGGCGUAAUGGUAAGGCGUCUCCCUCCAAAGGAGAAGACCGCGGGUUUGAGUCCCGUACGGAACG [C22G U35A U47C C55U]	≤ 0.5
GUUCCGUUGGCGUAAUGGUAAUGCGUCUCCCUCCUAAGGAGGAGCCUGCGGGUUGGAGUCCCGUACGGAACG [C22U A42G A45C C55G]	≤ 0.5
GUUCCGUUGGCGUAAUGGUAAGGCGUCUCCCUCCUAAGGAGAAGACUGCGGGGUUGAGUCCCGUACGGAACG [C22G U53G C55U]	≤ 0.5
GUUCCGUUGGCGUAAUGGUAAGGCGCCUCCCUUCUAUGGCGAAGACUGCGGGUUCGAGUCCCCUACGGAACG [C22G U26C C33U A37U A40C G63C]	≤ 0.5
GUUCCGUUGGCGUAAUGGUAAUGCGUCUCCCUCCUAAGGGGAAGACUGCGGGUUCGAGUCUCGGACGGUACG [C22U A40G C61U U64G A69U]	≤ 0.5

— the RNAGym collection of RNA variant scans (doi:10.1126/science.aae0568)
